High-throughput results (PubChem BioAssay)
Most compounds without a hit are left out; they make up all but 2.9% or so of the library.
CHO parental Ca: counter-screen for OX1R antagonists: effect in parental CHO cells | parental CHO-K1, ATP-induced calcium, Fluo-8 fluorescence | inhibition, % at 5.6 µM | 330,000 tested, 0.63% active;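 active means inhibition above that plate's mean sample inhibition plus 3 SD, cut at about 26% in these data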;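 further: 0% = ATP-challenged DMSO wells and 100% = DMSO wells without ATP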
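test system = CHO parental line | reagent = ATP stimulus | measured by = intracellular calcium via Fluo-8 no-wash fluorescent dye | control set = ATP and no-ATP DMSO wells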
M1 PAM parental: M1 PAM counterscreen hit in parental CHO-K1 cells | AID 602247 | 360,000 tested, 0.02% active | ATP EC20, Fluo-8 calcium fluorescence; 0% at ATP EC20, 100% at ATP max | activation, % at 3 µM;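 active means activation above the run cutoff, the mean activation of all test compounds plus 3 SD, cut at about 40% in these data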;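 further: peak over basal fluorescence ratio in a 140 s read after ATP addition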
CHO-K1 Ca antag: counter-screen for M1 antagonists: effect in parental CHO-K1 cells; AID 602250; inhibition, % at 3 µM; 360,000 tested, 0.6% active; ATP-induced calcium, Fluo-8 fluorescence;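 active means inhibition above a per-plate cutoff, the plate's mean sample inhibition plus 3 SD, cut at about 24% in these data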;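 further: 0% = DMSO plus EC80 ATP and 100% = DMSO alone without ATP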
OX1R antag-1: antagonists of human orexin 1 receptor (OX1R); OX1R-expressing cells, FRET antagonist read-out; 330,000 tested, 1.8% active; O43613; inhibition, % at 6.6 µM; in the data active means inhibition mostly above about 38%, no sharp cut-off; inactive means mostly below about 40%;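 further: 0% = agonist challenge alone and 100% = reference antagonist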
Target sequence (O43613 whole entry, looked up): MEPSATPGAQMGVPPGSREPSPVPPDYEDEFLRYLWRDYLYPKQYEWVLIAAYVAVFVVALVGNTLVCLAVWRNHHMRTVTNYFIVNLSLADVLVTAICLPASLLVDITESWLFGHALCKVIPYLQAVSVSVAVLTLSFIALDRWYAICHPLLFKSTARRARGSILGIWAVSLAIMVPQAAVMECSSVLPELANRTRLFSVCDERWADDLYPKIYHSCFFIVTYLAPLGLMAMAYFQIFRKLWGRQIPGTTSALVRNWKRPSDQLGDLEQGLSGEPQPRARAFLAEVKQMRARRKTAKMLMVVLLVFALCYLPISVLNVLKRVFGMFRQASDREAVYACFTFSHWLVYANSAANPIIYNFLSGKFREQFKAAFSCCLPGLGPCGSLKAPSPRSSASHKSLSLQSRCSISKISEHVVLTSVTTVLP
M1 ag parental: nonselective activator or artifact in parental CHO-K1 cells. activation, % at 3 µM. 360,000 tested, 0.48% active. AID 602248. Fluo-8 calcium fluorescence; scaled to maximal ATP response, vehicle zero; in the data active means activation above about 15%;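 further: untransfected CHO-K1 host cells lacking M1 receptor as counterscreen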
OX1R antag-2: blocks the human orexin 1 receptor | O43613 | CHO/OX1R cells, Fluo-8 calcium fluorescence, orexin A | inhibition, % at 5 µM | 330,000 tested, 0.43% active;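 active means inhibition above its plate's threshold, mean inhibition of all tested compounds on the plate plus 3 SD, cut at about 37% in these data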;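 further: 0% = orexin A challenge wells and 100% = SB-334867-A antagonist wells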
* = called active by the depositor; . = not tested or not shown.

SMILES	CHO parental Ca	M1 PAM parental	CHO-K1 Ca antag	OX1R antag-1	M1 ag parental	OX1R antag-2
COc1ccc(C(C(=O)NCC2CCCO2)N(C(=O)CNC(=O)c2cccs2)c2ccccc2)cc1OC (centres undefined)	-16.0	-16.4	23.7*	18.2	-0.1	-6.8
O=C(Oc1ccc[nH]c1=O)c1cc([N+](=O)[O-])cc([N+](=O)[O-])c1	7.5	7.1	-12.3	68.5*	0.5	0.0
COc1cccc(C(=O)Nc2ccccc2N2CCOCC2)c1	-21.2	2.9	67.7*	23.1	90.8*	-21.0
COc1cccc(CNc2nc(NCc3ccccc3)nc3ccsc23)c1	.	-16.4	21.4	.	28.6*	.
CN(CC(=O)Nc1ccccc1Cl)C1CCS(=O)(=O)C1 (centres undefined)	-0.4	12.5	-18.0	4.2	1.7	-23.1
O=[N+]([O-])c1ccc2cn[nH]c2c1	-1.3	-9.8	35.5*	49.0*	1.9	-9.5
CN(C)c1ccc2c3c(ccc(N(C)C)c13)C(=O)OC2	-4.1	17.2	-8.3	14.8	1.2	-18.9
COc1ccccc1NC(=O)C(=O)N1CCCC1	11.9	17.7	-4.9	-2.0	15.9*	-18.9
COC(=O)[C@H](CC(C)C)NC(=O)c1cc2c(cn1)[nH]c1ccccc12	-0.2	11.8	-2.0	0.0	1.2	9.7
O=C(COC(=O)c1ccc[n+]([O-])c1)Nc1ccccc1OC(F)F	-5.1	3.2	-9.5	2.3	0.5	7.2
O=S(=O)(c1ccc2ncn(O)c2c1)N1CCOCC1	2.4	3.1	17.8	6.2	-0.4	8.8
N#Cc1ccc2[nH]c(CO)c(-c3ccccc3)c2c1	-19.9	18.6	-16.3	26.6	5.5	-37.8
O=C(C1CCC1)N1CCCc2cc(S(=O)(=O)N3CCN(c4ccccc4)CC3)ccc21	7.0	-3.8	-2.9	15.6	1.4	-16.0
CC1(C(=O)Nc2cnc3ccccc3c2)CCN1Cc1ccc2ccccc2c1 (centres undefined)	.	31.0	-14.1	.	3.2	.
Fc1ccc(CNC(=S)Nc2cccc(C(F)(F)F)c2)cc1	10.6	3.2	20.2	30.6	9.3	16.9
COC(=O)Cn1c(=NC(=O)C(C)C)sc2c(C)cc(C)cc21	-24.1	-5.7	29.9*	3.8	0.6	-40.2
CN1\C(=C/C=C/C=C/C=[N+](C)C)C(C)(C)c2ccccc21	.	-4.4	14.2	.	25.7*	.
Cc1ccc(-c2nnc(SCC(=O)N(CC(C)C)c3c(N)n(Cc4ccccc4)c(=O)[nH]c3=O)n2N)cc1	6.9	14.0	-0.2	-2.5	0.9	-4.6
Cc1cnn(-c2cc(Oc3ccccc3)ncn2)c1	1.8	-7.9	25.0*	22.1	-0.4	-8.7
Cn1ncc(Oc2ccc([N+](=O)[O-])cc2)c(Cl)c1=O	-10.5	2.8	6.8	40.0	15.3*	-7.6
COc1ccccc1C(=O)Nc1nnc(-c2ccc3c(c2)CCCC3)o1	-4.2	0.7	3.3	67.9*	-0.1	-18.0
Cc1ccc(-n2ncc3c2CCCC3NC(=O)c2ccoc2)cc1C (centres undefined)	-12.4	-4.3	6.3	45.6	5.6	-26.8
CCN(CC)S(=O)(=O)c1ccc(-n2cnc3cc(C)c(C)cc32)nc1	-11.6	-1.0	1.2	2.4	0.7	-30.7
O=C(COC(=O)c1cccc2c1C(=O)c1ccccc1C2=O)NC1CCCCC1	-24.3	-2.3	15.2	21.7	2.2	-19.9
O=C(COC(=O)c1ccc([N+](=O)[O-])o1)c1ccccc1	-6.7	-4.4	-0.4	29.3	-0.1	-11.2
SMILES	CHO parental Ca	M1 PAM parental	CHO-K1 Ca antag	OX1R antag-1	M1 ag parental	OX1R antag-2
O=C(Nc1cccc(S(=O)(=O)NC2=NCCC2)c1)c1cn(-c2ccccc2)nc1-c1ccc(F)cc1	1.6	12.5	-12.7	3.3	5.1	3.8
Cc1ncc(CO)c(/C=N/NC(=O)c2cc3c(s2)CCCC3)c1O	-12.2	9.7	-17.3	50.1*	1.1	-19.5
Cc1cccc(N(C)C(=O)CCS(=O)(=O)c2cccc3nonc23)c1	-16.4	8.8	0.4	51.9*	0.2	-16.0
Cc1ccc(-c2nnn(CC(=O)N(CCCO)C(C(=O)NC3CCCC3)c3ccc(F)cc3)n2)o1 (centres undefined)	-14.2	5.2	-14.3	3.0	0.5	-26.5
Cc1cc2occ(CC(=O)N(C)CC(=O)Nc3ccccc3Cl)c2cc1C	-25.0	-23.1	-1.6	54.0*	0.5	-17.5
O=C(c1cccc(C(F)(F)F)c1)N1CCC(O)(CS(=O)(=O)Cc2ccc(Cl)cc2)CC1	-17.3	-9.7	28.6*	4.9	0.2	-14.2
CCCCN1CC2=C(C1=O)C(c1ccc(O)cc1)NC(=O)N2C (centres undefined)	7.8	-8.8	-7.3	24.5	1.1	-0.4
CN(C)C(CNc1ccc(S(C)(=O)=O)cc1[N+](=O)[O-])Cc1ccccc1 (centres undefined)	-21.1	1.9	-15.4	42.9*	1.8	-20.4
CCCCCCn1c(=O)n2n(c1=O)[C@@H]1CN(S(=O)(=O)c3ccc(C)cc3)C[C@]1(O)[C@@H](OC(=O)Nc1c(C)noc1C)C2	.	-0.5	-10.4	.	0.2	.
CCOC(=O)C1=C[C@@H](CC)N(S(=O)(=O)c2ccccc2)[C@H]1c1ccccc1	.	3.1	5.4	.	0.1	.
O=C(NC(=S)Nc1ccc(S(=O)(=O)Nc2nccs2)cc1)C1CC1	8.9	8.6	-9.8	17.7	0.7	6.0
CN(CC(=O)Nc1cccc(F)c1)CC(=O)Nc1cccc(S(N)(=O)=O)c1	-17.3	5.0	-8.0	8.7	0.5	-7.3
CCOC=C1SC(=S)N(c2ccccc2OC)C1=O	.	0.4	6.1	.	0.9	.
CCN1Cc2c(/C=C/c3ccccc3)nc3ccc(OC)cc3c2N(c2cccc(Cl)c2)C1	-5.1	8.6	-6.2	10.6	2.2	-11.0
CC(=O)Nc1ccc(NC(=O)C(Sc2ccccc2)c2ccccc2)cc1 (centres undefined)	-2.4	-4.4	3.0	12.6	1.0	-27.4
Cc1cccc(-n2cnc3c(c2=O)c2nc4ccccc4nc2n3Cc2ccco2)c1	-22.7	14.9	-9.4	68.9*	-0.1	-7.2
Cc1ccc(NC(=S)Nc2ccc(Cl)c(Cl)c2)c(OC(F)F)c1	7.9	-5.5	26.1*	4.0	9.9	-4.2
COc1ccc(C(=O)c2[nH]c(N)c(C(=O)NCCc3c[nH]c4ccccc34)c2-c2ccc(C(F)(F)F)cc2)cc1	.	33.4	-20.7	.	1.4	.
C=CC[C@H]1CC(C)=C[C@H](CC=C)N1C(=O)c1cc(COc2ccccc2SC)on1	44.4*	14.8	-3.5	39.6	2.8	-17.5
COC(=O)CSc1nc(-c2ccccc2)nc2ccccc12	-19.2	22.7	-11.2	74.3*	1.4	-10.3
